Test results: article PMC11112339 (iScience, 2024)
Entries after “also recorded” stand apart in the source; their conditions may differ.

What was measured:
[1] = tested on: Tumor (iCCA) organoids; experiment: Organoid viability, CellTiter-Glo 3D; type: cell-based, human; conditions: 72 h; for EC50: Homo sapiens, read-out: EC50, iCCA-derived organoids growth
Outline: (§1)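 Organoids came from dissociated patient tumour (iCCA) or non-tumour biopsies, embedded in reduced-growth-factor BME droplets with expansion medium. After 3 days, test compound was added at graded concentrations in expansion medium with 0.02% Tween20 for 72 h. Viability was read by CellTiter-Glo 3D luminescence as % of DMSO-treated organoids, with ≥3 independent experiments. EC50 (tumour organoids) came from nonlinear regression.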

[2] = target: T1, mVDAC1 N238K (Mus musculus, UniProt Q60932, N251K); experiment: Fluorescence polarization NADH competition assay; type: binding
T1 sequence (Q60932 14-296 N251K): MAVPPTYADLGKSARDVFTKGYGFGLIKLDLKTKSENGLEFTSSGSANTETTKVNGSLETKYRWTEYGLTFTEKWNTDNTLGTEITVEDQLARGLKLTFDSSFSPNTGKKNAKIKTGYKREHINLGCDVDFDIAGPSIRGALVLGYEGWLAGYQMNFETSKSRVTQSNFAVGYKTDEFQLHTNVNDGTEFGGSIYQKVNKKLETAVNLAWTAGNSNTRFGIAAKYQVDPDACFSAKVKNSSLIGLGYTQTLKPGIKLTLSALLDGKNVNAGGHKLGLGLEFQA
Outline: (§2)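 This is an FP competition assay. Refolded, SEC-purified recombinant mVDAC1 (7 μM) was preloaded with 5 μM NADH and titrated with increasing test compound. Buffer was 20 mM Tris, 50 mM NaCl, 0.1% LDAO, pH 8.0. FP was computed from parallel and perpendicular intensities. Apparent KD came from a Hill fit of FP against compound concentration, run in triplicate.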

[3] = target: mVDAC1 R218Y (Mus musculus, UniProt Q60932, R231Y); experiment: Thermal denaturation; type: binding; conditions: small molecule 1 mM in DMF; mean ± SEM n=3
Sequence of mVDAC1 R218Y (Q60932 14-296 R231Y): as the sequence (Q60932 14-296 N251K) above, with R218Y, K238N counted along it
Outline: (§3)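 Wild-type or mutant refolded mVDAC1 (0.9 mg/ml final in 20 mM Tris-HCl, 50 mM NaCl, 0.1% LDAO, pH 8.0) was pretreated 1 h at 4°C with 1 mM test compound or 0.5% DMF. It was heated in capillaries from 35 to 95°C at 30°C/min while tryptophan fluorescence was read at 330/350 nm. Ti was the first-derivative maximum of F350/F330, checked by Hill fit. ΔTi was treated versus untreated, with ≥3 repeats.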

[4] = tested on: iCCA patient-derived 2D cells; experiment: MTT viability of patient-derived 2D cells; type: cell-based, human; conditions: 72 h exposure, 2μM
Outline: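 Primary 2D cells came from iCCA patient biopsies, with paired non-tumour cells as control. Cells were grown in DMEM/F-12 with 10% FBS and 1% pen/strep. They were seeded at 5.000 cells/well, treated 3 days later with test compound at 2 μM for 72 h, and scored by MTT absorbance. n = 3.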

[5] = target: mVDAC1 F18A (Mus musculus, UniProt Q60932, F31A); experiment: Thermal denaturation; type: binding; conditions: small molecule 1 mM in DMF; mean ± SEM n=3
Sequence of mVDAC1 F18A (Q60932 14-296 F31A): as the sequence (Q60932 14-296 N251K) above, with F18A, K238N counted along it
Outline: as §3

[6] = target: T2, mVDAC1 wild-type (Mus musculus, UniProt Q60932); experiment: Thermal denaturation; type: binding; conditions: mean ± SEM n=3; for Temperature denaturation inflection point (Ti) shift: mVDAC1 0.9 mg/mL in LDAO, VA molecule 1 mM vs DMF 0.5%; for Inflection temperature T(i), WT: small molecule 1 mM in DMF
T2 sequence (Q60932 14-296): as the sequence (Q60932 14-296 N251K) above, with K238N counted along it
Outline: as §3

[7] = target: mVDAC1 N207R (Mus musculus, UniProt Q60932, N220R); experiment: Thermal denaturation; type: binding; conditions: small molecule 1 mM in DMF; mean ± SEM n=3
Sequence of mVDAC1 N207R (Q60932 14-296 N220R): as the sequence (Q60932 14-296 N251K) above, with N207R, K238N counted along it
Outline: as §3

[8] = target: T3, mVDAC1 K236A (Mus musculus, UniProt Q60932, K249A); experiment: Fluorescence polarization NADH competition assay; type: binding; conditions: apparent KD, NADH 5 μM, protein 7 μM, mean ± SEM n=3
T3 sequence (Q60932 14-296 K249A): as the sequence (Q60932 14-296 N251K) above, with K236A, K238N counted along it
Outline: as §2

[9] = target: T2, mVDAC1 wild-type; experiment: Fluorescence polarization NADH competition assay; type: binding
Outline: as §2

[10] = tested on: NIH-3T3; experiment: Cell viability MTT assay; type: cell-based; conditions: Mus musculus, NIH3T3, 48 h, read-out: Half the effective dose (EC50), cell viability
Outline: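 NIH-3T3 kept in high-glucose DMEM with 10% calf serum and penicillin/streptomycin at 37°C, 5% CO₂, used at 70–80% confluency. Seeded 10.000 cells/well, treated 24 h later with a concentration range of test compound for 48 h. MTT added (final 5 mg/ml), 3 h at 37°C, formazan dissolved in DMSO, absorbance 590 nm. n = 3, mean ± SEM; EC50 by nonlinear regression.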

[11] = target: mVDAC1 N238R (Mus musculus, UniProt Q60932, N251R); experiment: Thermal denaturation; type: binding; conditions: small molecule 1 mM in DMF; mean ± SEM n=3
Sequence of mVDAC1 N238R (Q60932 14-296 N251R): as the sequence (Q60932 14-296 N251K) above, with K238R counted along it
Outline: as §3

[12] = target: T1, mVDAC1 N238K; experiment: Thermal denaturation; type: binding; conditions: small molecule 1 mM in DMF; mean ± SEM n=3
Outline: as §3

[13] = target: T3, mVDAC1 K236A; experiment: Thermal denaturation; type: binding; conditions: small molecule 1 mM in DMF; mean ± SEM n=3
Outline: as §3

[14] = target: mVDAC1 N238F (Mus musculus, UniProt Q60932, N251F); experiment: Thermal denaturation; type: binding; conditions: small molecule 1 mM in DMF; mean ± SEM n=3
Sequence of mVDAC1 N238F (Q60932 14-296 N251F): as the sequence (Q60932 14-296 N251K) above, with K238F counted along it
Outline: as §3

[15] = target: mVDAC1 (Mus musculus, UniProt Q60932); experiment: 19F NMR protein-ligand interaction experiment; type: binding; conditions: compound 100 μM in LDAO buffer, with 5 μM mVDAC1
Sequence of mVDAC1 (Q60932 14-296): as the sequence (Q60932 14-296 N251K) above, with K238N counted along it
Outline: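 Recombinant mouse VDAC1 was expressed in E. coli M15, refolded from inclusion bodies into LDAO and purified by SEC. Test compound was used at 100 μM final in 20 mM Tris-HCl, 50 mM NaCl, 0.1% LDAO, pH 8.0, with or without 5 μM VDAC1. 19F spectra were taken at 298 K: 0.56 s acquisition, 1 s inter-scan delay, 256 scans, 2 Hz exponential broadening.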

[16] = tested on: non-tumor (NT) organoids; experiment: Organoid viability, CellTiter-Glo 3D; type: cell-based, human; conditions: 72 h
Outline: as §1

[17] = target: T2, mVDAC1 wild-type; experiment: Fluorescence polarization, NADH binding to purified VDAC1; conditions: read-out: KD of NADH, VDAC1 wild-type; 5 μM NADH titrated with protein; Hill fit
Outline: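 NADH at 5 μM was titrated with increasing recombinant refolded mVDAC1 in 20 mM Tris, 50 mM NaCl, 0.1% LDAO, pH 8.0. NADH intrinsic fluorescence was read at ex 355 / em 460 nm. FP was computed from parallel and perpendicular intensities. KD came from a nonlinear Hill fit of FP against protein concentration, in triplicate.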

| EC50 [1] [µM] | Kd [2] [µM] | Inflection temperature T(i), R218Y [3] [°C] | Inflection temperature T(i), F18A [5] [°C] | Temperature denaturation inflection point (Ti) shift [6] | Inflection temperature T(i), WT [6] [°C] | Inflection temperature T(i), N207R [7] [°C] | Kd [8] [µM] | Kd [9] [µM] | Inflection temperature T(i), N238R [11] [°C] | Inflection temperature T(i), N238K [12] [°C] | Inflection temperature T(i), K236A [13] [°C] | Inflection temperature T(i), N238F [14] [°C] | Kd [17] [µM] | SMILES | effect on viability of iCCA organoids [1] | reduction in iCCA cell viability [4] | EC50 [10] [µM] | 19F resonance change upon VDAC1 binding [15] | effect on viability of non-tumor organoids [16] |
| --- | --- | --- | --- | --- | --- | --- | --- | --- | --- | --- | --- | --- | --- | --- | --- | --- | --- | --- | --- |
| 15 ± 2 | 15.2 ± 0.1 | 62.3 ± 0.1 | 58.0 ± 0.1 | +4.6 ± 0.1 °C | 60.2 ± 0.1 | 63.2 ± 0.1 | 26.4 ± 0.4 | 18.7 ± 0.3 | 62.5 ± 0.1 | 64.0 ± 0.1 | 57.3 ± 0.1 | 64.0 ± 0.1 |  | O=C(CC(O)(c1nc2ccccc2s1)C(F)(F)F)c1cccc(Br)c1 (stereo not drawn) [VA-C1, 3-(1,3-benzothiazol-2-yl)-1-(3-bromophenyl)-4,4,4-trifluoro-3-hydroxybutan-1-one] | reduce cell viability of iCCA organoids in a dose-dependent manner | about 50% | 146 ± 3 | direct binding; also recorded: reduction and broadening of its peak |  |
|  | 13.1 ± 0.4 | 62.3 ± 0.1 | 57.2 ± 0.1 | +4.7 ± 0.1 °C | 60.2 ± 0.1 | 62.9 ± 0.1 | 24.2 ± 0.6 | 15.9 ± 0.7 | 63.1 ± 0.1 | 64.5 ± 0.1 | 57.9 ± 0.1 | 63.1 ± 0.1 |  | O=C1C(=Cc2ccc(Cl)cc2)CSc2ccccc21 [VA-D11, 3-[(4-chlorophenyl)methylidene]thiochromen-4-one] |  |  | 118 ± 3 |  |  |
|  |  |  |  |  |  |  |  |  |  |  |  |  |  | Nc1ccn([C@@H]2O[C@H](CO)[C@@H](O)C2(F)F)c(=O)n1 [GMB, gemcitabine, reference compound] | significant efficacy |  |  |  | significant efficacy |
| 25 ± 6 | 10.7 ± 0.1 | 62.2 ± 0.2 | 57.3 ± 0.1 | +4.9 ± 0.1 °C | 60.5 ± 0.1 | 62.9 ± 0.1 | 28 ± 0.7 | 18.5 ± 0.2 | 63.1 ± 0.1 | 64.4 ± 0.1 | 57.9 ± 0.1 | 63.3 ± 0.1 |  | CC(=O)N(c1nc(COC(=O)c2ccsc2)cs1)c1ccccc1F [VA-D10, [2-(N-acetyl-2-fluoroanilino)-1,3-thiazol-4-yl]methyl thiophene-3-carboxylate] | reduce cell viability of iCCA organoids in a dose-dependent manner | about 50% | 160 ± 4 | direct binding; also recorded: significantly move their chemical shifts |  |
|  |  |  |  |  |  |  |  |  |  |  |  |  | 6.8 ± 0.06 | NC(=O)C1=CN([C@@H]2O[C@H](COP(=O)(O)OP(=O)(O)OC[C@H]3O[C@@H](n4cnc5c(N)ncnc54)[C@H](O)[C@@H]3O)[C@@H](O)[C@H]2O)C=CC1 [NADH] |  |  |  |  |  |
|  | 14.9 ± 0.5 | 61.6 ± 0.1 | 58.1 ± 0.1 | +4.6 ± 0.1 °C | 60.2 ± 0.1 | 63.0 ± 0.1 | 28.8 ± 0.2 | 18.7 ± 0.6 | 61.8 ± 0.1 | 63.8 ± 0.1 | 57.0 ± 0.1 | 63.2 ± 0.1 |  | Cc1ccc(C(=O)OCC(=O)N=c2sccn2Cc2ccccc2Cl)s1 [VA-C6, [2-[[3-[(2-chlorophenyl)methyl]-1,3-thiazol-2-ylidene]amino]-2-oxoethyl] 5-methylthiophene-2-carboxylate] |  |  | 127 ± 4 |  |  |
